Measured values gathered from unrelated publications.
Protocols differ between the studies behind these lines.
Target: Activin receptor type-1 (ACVR1, Homo sapiens, UniProt Q04771)
One construct used (Q04771 21-509): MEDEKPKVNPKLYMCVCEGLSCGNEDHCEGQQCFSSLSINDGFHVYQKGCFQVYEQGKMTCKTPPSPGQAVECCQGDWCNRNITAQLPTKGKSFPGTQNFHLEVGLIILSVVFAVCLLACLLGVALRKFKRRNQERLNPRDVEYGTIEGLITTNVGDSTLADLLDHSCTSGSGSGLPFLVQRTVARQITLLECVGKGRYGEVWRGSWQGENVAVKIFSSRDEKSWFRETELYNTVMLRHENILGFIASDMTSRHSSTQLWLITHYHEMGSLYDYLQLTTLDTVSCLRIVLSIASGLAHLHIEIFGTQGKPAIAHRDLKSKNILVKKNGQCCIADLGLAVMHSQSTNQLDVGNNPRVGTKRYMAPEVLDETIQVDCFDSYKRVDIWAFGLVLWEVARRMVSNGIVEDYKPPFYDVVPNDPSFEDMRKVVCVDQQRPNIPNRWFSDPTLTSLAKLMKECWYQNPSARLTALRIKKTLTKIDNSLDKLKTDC

| SMILES | test | conditions | quantity | value |
| --- | --- | --- | --- | --- |
| CCCCC(=O)Nc1ccc(-c2ccc3ncn(CCC)c(=O)c3c2)cn1 | binding, competition with immobilised ligand | 0.5 µM | remaining binding | 100% |
| C=CC(=O)N1CCC([C@@H]2CCNc3c(C(N)=O)c(-c4ccc(Oc5ccccc5)cc4)nn32)CC1 | cell-free assay | 1 µM | inhibition | 13% |
| CC(C)S(=O)(=O)c1ccc2nccc(Nc3ccc4sc(C5CCCC5)nc4c3)c2c1 | enzyme activity, inhibitor | 1 µM | activity vs control | 111% |
| CO[C@@H]1[C@H](N(C)C(=O)c2ccccc2)C[C@H]2O[C@]1(C)n1c3ccccc3c3c4c(c5c6ccccc6n2c5c31)C(=O)NC4 | enzyme activity, inhibitor | 1 µM | inhibition | 0% |
| CN1CCN(C(=O)c2ccc(NC(=O)Nc3ccc(N(C)c4ccnc(Nc5ccc(CS(C)(=O)=O)cc5)n4)cc3)cc2)CC1 | binding, competition with immobilised ligand | 1 µM | remaining binding | 28% |
| C1=C/COCc2cc(ccc2OCCN2CCCC2)Nc2nccc(n2)-c2cccc(c2)COC/1 | binding | 0.1 µM | remaining binding | 3.7% |
| COc1ccc2oc(-c3ccc4nc(N)oc4c3)c/c(=N\c3ccccc3NC(=O)CCN)c2c1 | binding | 1 µM | remaining binding | 104% |
| COc1ccc2[nH]c3c4[nH]c5ccc(OC)cc5c4c4c(c3c2c1)C(=O)NC4=O | binding, competition with immobilised ligand | 1 µM | remaining binding | 77% |
